From ChEMBL document CHEMBL1828597, “Tyrosyl-tRNA synthetase inhibitors as antibacterial agents: synthesis, molecular docking and structure-activity relationship analysis of 3-aryl-4-arylaminofuran-2(5H)-ones” (Eur J Med Chem, 2011)
Values after ≈ are worked out from the molar mass of the structure shown.

Experiments:
[1] = system: Escherichia coli; experiment: Antibacterial activity against Escherichia coli ATCC 35218 after 24 hrs by MTT assay; format: functional; details: ATCC 35218, 24 h
Outline: (§1)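 LB medium, inocula of about 10⁵ cfu/mL in 96-well plates against serially diluted compounds (DMSO stock diluted in 50% v/v DMSO/PBS), 37 °C for 24 h. Read-out: PBS containing 2 mg/mL MTT added for 4–5 h at room temperature, wells emptied, solubilizer added for 12 h at room temperature, then OD at 550 nm. MIC₅₀ from this colorimetric read.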

[2] = system: Staphylococcus aureus; experiment: Antibacterial activity against Staphylococcus aureus ATCC 25923 after 24 hrs by MTT assay; format: functional; details: ATCC 25923, 24 h; outline: as §1
[3] = system: Bacillus subtilis; experiment: Antibacterial activity against Bacillus subtilis ATCC 6633 after 24 hrs by MTT assay; format: functional; details: ATCC 6633, 24 h; outline: as §1
[4] = Inhibition of Staphylococcus aureus TyrRS assessed as inhibition of [3H]tyrosine incorporation after 10 mins by liquid scintillation counting
[5] = system: Candida albicans; experiment: Antifungal activity against Candida albicans ATCC 10231 after 48 hrs by MTT assay; details: ATCC 10231, 48 h

MIC50 [1] [mg/L] | MIC50 [2] [mg/L] | MIC50 [3] [mg/L] | IC50 [4] [µM] | MIC50 [5] [mg/L] | Compound
> 50 | 4.6 (≈ 14.4 µM) | 11.7 (≈ 36.5 µM) | 4.3 | 12.2 (≈ 38.1 µM) | O=C1OCC(Nc2cccc(Cl)c2)=C1c1cccc(Cl)c1
> 50 | 0.42 (≈ 1.05 µM) | 2.2 (≈ 5.51 µM) | 0.39 | 5.8 (≈ 14.5 µM) | O=C1OCC(Nc2cc(Cl)cc(Cl)c2)=C1c1ccc(Br)cc1
> 50 | > 50 | > 50 | 17.5 | > 50 | COc1cc(NC2=C(c3ccc(Br)cc3)C(=O)OC2)cc(OC)c1
> 50 | 25.2 (≈ 72.8 µM) | > 50 | 15.4 | > 50 | O=C1OCC(Nc2cccc(O)c2)=C1c1ccc(Br)cc1
> 50 | 34.6 (≈ 94.9 µM) | > 50 | 21 | 49.3 (≈ 135 µM) | O=C1OCC(Nc2ccccc2Cl)=C1c1ccc(Br)cc1
> 50 | 3.3 (≈ 10.3 µM) | 10.9 (≈ 34 µM) | 2.4 | 9.7 (≈ 30.3 µM) | O=C1OCC(Nc2cccc(Cl)c2)=C1c1ccc(Cl)cc1
> 50 | 10.2 (≈ 23.9 µM) | 38.6 (≈ 90.4 µM) | 9.2 | 28.6 (≈ 67 µM) | O=C1OCC(Nc2cc(Br)cc(Br)c2)=C1c1ccc(F)cc1
> 50 | 2.9 (≈ 8.18 µM) | 13.4 (≈ 37.8 µM) | 2.9 | 10.1 (≈ 28.5 µM) | O=C1OCC(Nc2cc(Cl)cc(Cl)c2)=C1c1cccc(Cl)c1
> 50 | 10.8 (≈ 28.8 µM) | 28.6 (≈ 76.2 µM) | 10.3 | 26.3 (≈ 70.1 µM) | O=C1OCC(Nc2cccc([N+](=O)[O-])c2)=C1c1ccc(Br)cc1
> 50 | 1.8 (≈ 5.14 µM) | 9.6 (≈ 27.4 µM) | 1.6 | 7.2 (≈ 20.6 µM) | COc1ccc(C2=C(Nc3cc(Cl)cc(Cl)c3)COC2=O)cc1
> 50 | 0.06 (≈ 0.15 µM) | 1.2 (≈ 3.01 µM) | 0.09 | 5.4 (≈ 13.5 µM) | O=C1OCC(Nc2cc(Cl)cc(Cl)c2)=C1c1cccc(Br)c1
> 50 | 2.5 (≈ 6.86 µM) | 11.3 (≈ 31 µM) | 1.7 | 9 (≈ 24.7 µM) | O=C1OCC(Nc2cccc(Cl)c2)=C1c1ccc(Br)cc1
> 50 | 49.4 (≈ 156 µM) | > 50 | 32.5 | > 50 | COc1ccccc1NC1=C(c2cccc(Cl)c2)C(=O)OC1
 | 1.1 (≈ 2.27 µM) | 0.42 (≈ 0.867 µM) |  |  | NC[C@H]1O[C@H](O[C@H]2[C@H](O)[C@@H](O[C@H]3O[C@H](CO)[C@@H](O)[C@H](N)[C@H]3O)[C@H](N)C[C@@H]2N)[C@H](O)[C@@H](O)[C@@H]1O [KANAMYCIN]
> 50 | > 50 | > 50 | 63.3 | > 50 | O=C1OCC(Nc2ccc([N+](=O)[O-])cc2)=C1c1ccc(Br)cc1
> 50 | 2.3 (≈ 4.71 µM) | 8.8 (≈ 18 µM) | 1.9 | 8.5 (≈ 17.4 µM) | O=C1OCC(Nc2cc(Br)cc(Br)c2)=C1c1cccc(Br)c1
> 50 | > 50 | > 50 | > 100 | > 50 | Cc1ccc(NC2=C(c3ccc(Br)cc3)C(=O)OC2)cc1
> 50 | > 50 | > 50 | 36.8 | > 50 | COc1ccccc1NC1=C(c2ccc(Br)cc2)C(=O)OC1
> 50 | 12.6 (≈ 34.6 µM) | > 50 | 15.2 | 25.7 (≈ 70.5 µM) | O=C1OCC(Nc2ccc(Cl)cc2)=C1c1ccc(Br)cc1

MIC50 [1] [mg/L] | MIC50 [2] [mg/L] | MIC50 [3] [mg/L] | IC50 [4] [µM] | MIC50 [5] [mg/L] | Compound
> 50 | > 50 | > 50 | 89.9 | > 50 | O=C1OCC(Nc2ccccc2Cl)=C1c1ccccc1
> 50 | 7.1 (≈ 19.4 µM) | 19.4 (≈ 53 µM) | 6.3 | 21.7 (≈ 59.3 µM) | O=C1OCC(Nc2cc(F)cc(F)c2)=C1c1ccc(Br)cc1
> 50 | 32.1 (≈ 112 µM) | > 50 | 20.8 | 41.8 (≈ 146 µM) | O=C1OCC(Nc2cccc(Cl)c2)=C1c1ccccc1
> 50 | > 50 | > 50 | > 100 | > 50 | O=C1OCC(Nc2ccccc2[N+](=O)[O-])=C1c1ccccc1
> 50 | > 50 | > 50 | 85.2 | > 50 | O=C1OCC(Nc2ccc(O)cc2)=C1c1ccc(Br)cc1
2 (≈ 5.98 µM) |  |  |  |  | CC1(C)S[C@@H]2[C@H](NC(=O)Cc3ccccc3)C(=O)N2[C@H]1C(=O)O [PENICILLIN G]
> 50 | > 50 | > 50 | 97.6 | > 50 | COc1ccc(NC2=C(c3ccc(Br)cc3)C(=O)OC2)cc1
> 50 | 27.8 (≈ 84.2 µM) | 41.7 (≈ 126 µM) | 16.6 | 37.5 (≈ 114 µM) | O=C1OCC(Nc2ccccc2)=C1c1ccc(Br)cc1
> 50 | > 50 | > 50 | 44.6 | > 50 | O=C1OCC(Nc2cccc([N+](=O)[O-])c2)=C1c1ccccc1
> 50 | 6.5 (≈ 15.9 µM) | 31.6 (≈ 77.2 µM) | 5.4 | 18.7 (≈ 45.7 µM) | O=C1OCC(Nc2ccc(Br)cc2)=C1c1cccc(Br)c1
> 50 | 2.9 (≈ 8.63 µM) | 9.8 (≈ 29.2 µM) | 3.5 | 10.2 (≈ 30.3 µM) | O=C1OCC(Nc2cc(Cl)cc(Cl)c2)=C1c1ccc(O)cc1
> 50 | 39 (≈ 118 µM) | > 50 | 25.6 | > 50 | O=C1OCC(Nc2ccccn2)=C1c1ccc(Br)cc1
> 50 | > 50 | > 50 | 49.7 | > 50 | O=C1OCC(Nc2ccccc2[N+](=O)[O-])=C1c1cccc(Cl)c1
> 50 | 21.5 (≈ 67.2 µM) | 47.5 (≈ 148 µM) | 15.7 | 46.8 (≈ 146 µM) | O=C1OCC(Nc2ccccc2Cl)=C1c1cccc(Cl)c1
> 50 | > 50 | > 50 | 67.3 | > 50 | O=C1OCC(Nc2ccccc2[N+](=O)[O-])=C1c1ccc(Br)cc1
> 50 | 23.1 (≈ 56.5 µM) | > 50 | 11.4 | 41.8 (≈ 102 µM) | O=C1OCC(Nc2ccc(Br)cc2)=C1c1ccc(Br)cc1
> 50 | 23.5 (≈ 48.2 µM) | > 50 | 13.6 | 49.2 (≈ 101 µM) | O=C1OCC(Nc2cc(Br)cc(Br)c2)=C1c1ccc(Br)cc1
> 50 | 45.8 (≈ 133 µM) | > 50 | 29.4 | > 50 | CN(C1=C(c2ccc(Br)cc2)C(=O)OC1)c1ccccc1

Compound | MIC50 [1] [mg/L] | MIC50 [2] [mg/L] | MIC50 [3] [mg/L] | IC50 [4] [µM] | MIC50 [5] [mg/L]
CC(=O)N1CCN(c2ccc(OCC3COC(Cn4ccnc4)(c4ccc(Cl)cc4Cl)O3)cc2)CC1 (centres undefined) [KETOCONAZOLE] |  |  |  |  | 4.1 (≈ 7.71 µM)
